From ChEMBL document CHEMBL1149329, “Synthesis and biological activity of sulfonamide derivatives of epipodophyllotoxin” (J Med Chem, 2004) come the findings set out here.

The target in assay [1] is DNA topoisomerase II (Homo sapiens) (UniProt P11388+Q02880). Put plainly: Inhibition of human DNA Topoisomerase II mediated DNA cleavage through the stabilization of transient DAN/topoisomerase II cleavage complex. Format: protein assay. Summed up:
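Supercoiled pBS DNA (0.1 μg) preincubated 15 min at 30 °C with drug at 50 μM in 50 mM Tris-HCl pH 7.5, 1 mM ATP, 120 mM KCl, 10 mM MgCl2, 0.5 mM DTT, 0.1 mM EDTA, BSA. Two units human topo II added, 30 min at 30 °C. SDS/proteinase K digestion 30 min at 55 °C. 1% agarose gel with ethidium bromide; linear DNA percentage read, mean of three independent experiments.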

Assay [2] relates to A549. Nature of the assay: Antitumor activity against A549 non small cell carcinoma at dose range of 70-100 mg/kg on day 14, 21, 28; activity expressed as maximum tolerated dose. The format is functional, Homo sapiens. Summed up: (§1)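 A549 human lung tumour cells were implanted orthotopically, 10⁶ cells through the chest wall into the left pleural space of anaesthetised BALB/C nude mice. Once tumours were established, drug was given iv on days 14, 21 and 28 after tumour cell injection. The endpoint was life span, expressed as T/C (%) = median survival time of treated/control × 100. MTD was the dose causing no toxic death and/or no weight loss >20%.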

Another assay relates to SK-N-MC. Nature of the assay: […] antiproliferative activity against SK-N-MC cell line. As to conditions: Homo sapiens. Format: functional.
The next assay has as its system KB 3-1. Nature of the assay: In vitro antiproliferative activity against KB-3-1 cell line. Particulars: Homo sapiens.
A further assay is filed under the species Mus musculus. Nature of the assay: Compound was evaluated for long-term survivors scored at day 60; 6/42. Format: functional.
The subject of the next assay is IGROV-1. Nature of the assay: […] antiproliferative activity against IGROV1 cell line. Particulars: Homo sapiens. The format is functional.
Assay [3] can be described thus: Median survival time of treated animals/median survival time of control animals; ranges from 122-131. Format: functional. The essentials: as §1
For the next assay, the system named is L1210. Put plainly: Percent of L1210 cells in the G2+M phase of the cell cycle at a compound concentration of 2.5 uM. Format: functional, Mus musculus. Summed up:
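L1210 cells (2.5 × 10⁵ cells/mL) were incubated for 21 h with compound at the stated concentration. Flow cytometry was run on 10⁴ cells per sample, and the percentage of cells in G2+M was recorded.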

Another assay concerns K562. Nature of the assay: […] antiproliferative activity against K-562 cell line. The format is functional. Particulars: Homo sapiens.
The test system of assay [4] is P388. Put plainly: […] antiproliferative activity against P388 cell line. Format: functional. As to conditions: Mus musculus.
A further assay has as its system MDA-MB-231. Nature of the assay: […] antiproliferative activity against MDA-MB-231 cell line. The format is functional. Particulars: Homo sapiens.
Another assay deals with A-431. Put plainly: […] antiproliferative activity against A431 cell line. As to conditions: Homo sapiens. The format is functional.
In a further assay the test system is DU-145. Put plainly: […] antiproliferative activity against DU-145 cell line. The format is functional. As to conditions: Homo sapiens.
Another assay relates to HT-29. Nature of the assay: […] antiproliferative activity against HT-29 cell line. As to conditions: Homo sapiens. The format is functional.
Assay [5] has as its system P388. Nature of the assay: Antitumor activity against P388 leukemia at dose range of 6.25-100 mg/kg on day 1, activity expressed as maximum tolerated dose. Format: functional, Mus musculus.
The test system of assay [6] is P388. Nature of the assay: Median survival time of treated animals/median survival time of control animals. Format: functional, Mus musculus.
The next assay relates to NCI-H69. Put plainly: […] antiproliferative activity against NCI-H69 cell line. Format: functional. As to conditions: Homo sapiens.
The subject of assay [7] is A549. Put plainly: […] antiproliferative activity against A549 cell line. As to conditions: Homo sapiens. Format: functional.

What is called IC50 is the concentration that inhibits the measured activity by half. Lower therefore signals higher potency. The T/C is the result in the treated group divided by that in the control group, in per cent. On to `COc1cc([C@@H]2c3cc4c(cc3[C@@H](O[C@@H]3O[C@@H]5CO[C@@H](C)O[C@H]5[C@H](O)[C@H]3O)[C@H]3COC(=O)[C@H]23)OCO4)cc(OC)c1O` [ETOPOSIDE], for which, in assay [1], the Activity came to 50. Also, the values for the MTD with A549 [2] and in the assay with P388 [5] were 70 and 100, respectively. For the same compound, the IC50 in the assay with SK-N-MC stood at 275 nM; in the assay on KB 3-1, 566 nM; with IGROV-1, 984 nM; in the assay on K562, 522 nM; in the assay on P388 [4], 29.8 nM; in the assay on MDA-MB-231, 600 nM. Besides, the IC50 was 591 nM in the assay with A-431; 2370 nM in the assay with DU-145; 2370 nM with HT-29; 1190 nM in the assay with NCI-H69; 664 nM with A549 [7]. In the assay listed under Mus musculus, this compound registered an LTS of 6. Moreover, the T/C in [3] came to 131%; with P388 [6], 233%. The compound also returned an Effect with L1210 of 80%.
